The results in this text go back to ChEMBL document CHEMBL1287728, “Potent and highly selective DP1 antagonists with 2,3,4,9-tetrahydro-1H-carbazole as pharmacophore” (Bioorg Med Chem Lett, 2010).

One data set addresses T1, Thromboxane A2 receptor (Homo sapiens, UniProt P21731).
T1 sequence (P21731 whole entry): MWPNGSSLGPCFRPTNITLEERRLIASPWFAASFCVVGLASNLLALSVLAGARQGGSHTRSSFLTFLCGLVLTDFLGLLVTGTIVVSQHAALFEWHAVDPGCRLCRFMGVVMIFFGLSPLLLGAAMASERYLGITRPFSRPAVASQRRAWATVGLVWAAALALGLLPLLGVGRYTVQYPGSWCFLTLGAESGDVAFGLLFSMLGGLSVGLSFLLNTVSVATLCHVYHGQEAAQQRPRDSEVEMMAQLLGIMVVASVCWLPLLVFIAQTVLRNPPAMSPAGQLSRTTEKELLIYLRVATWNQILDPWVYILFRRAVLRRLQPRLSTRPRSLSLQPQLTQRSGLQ
Nature of the data set: Antagonist activity at prostanoid TP receptor. The data set is classed as functional.

Data set [1] addresses T2, Prostaglandin D2 receptor (Homo sapiens, UniProt Q13258).
T2 sequence (Q13258 whole entry): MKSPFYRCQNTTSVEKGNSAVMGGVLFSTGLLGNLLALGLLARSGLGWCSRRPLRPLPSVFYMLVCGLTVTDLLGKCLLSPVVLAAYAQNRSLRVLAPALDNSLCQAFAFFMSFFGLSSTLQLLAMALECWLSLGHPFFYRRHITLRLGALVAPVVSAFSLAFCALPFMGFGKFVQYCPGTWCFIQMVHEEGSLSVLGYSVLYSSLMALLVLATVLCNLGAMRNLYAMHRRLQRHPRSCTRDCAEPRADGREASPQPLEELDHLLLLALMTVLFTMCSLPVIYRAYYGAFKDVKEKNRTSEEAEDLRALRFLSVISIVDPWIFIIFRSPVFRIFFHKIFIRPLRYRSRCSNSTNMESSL
As to the kind of experiment: Antagonist activity at prostanoid DP1 receptor. The data set is classed as functional.

Data set [2] can be described thus: Chemical stability of compound in 0.01N HCl after 2 hrs. Type of data set: physicochemical. The note with it: read-out: Stability. The method in brief: (§1)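 Compound incubated in 0.01 N HCl at 37 °C; percent of compound recovered after 2 h or 6 h.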
Data set [3] addresses T3, Prostaglandin E2 receptor EP1 subtype (Homo sapiens, UniProt P34995).
T3 sequence (P34995 whole entry): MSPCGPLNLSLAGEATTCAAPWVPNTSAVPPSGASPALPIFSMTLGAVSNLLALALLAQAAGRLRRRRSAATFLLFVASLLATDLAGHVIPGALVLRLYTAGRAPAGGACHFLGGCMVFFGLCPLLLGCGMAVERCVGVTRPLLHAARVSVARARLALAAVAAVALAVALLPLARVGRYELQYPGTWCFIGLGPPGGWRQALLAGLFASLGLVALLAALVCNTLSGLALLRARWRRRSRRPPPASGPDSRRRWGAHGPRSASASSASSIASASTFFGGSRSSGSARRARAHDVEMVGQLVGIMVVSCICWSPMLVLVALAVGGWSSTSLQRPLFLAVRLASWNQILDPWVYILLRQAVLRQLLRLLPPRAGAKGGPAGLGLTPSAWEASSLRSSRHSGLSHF
Nature of the data set: Binding affinity to prostanoid receptor EP1 receptor.

The nature of data set [4]: Chemical stability of compound in 0.01N HCl after 6 hrs. Type of data set: physicochemical. The note with it: read-out: Stability. A digest of the protocol:
as §1

Data set [5] concerns the target Prostaglandin E2 receptor EP2 subtype (Homo sapiens, UniProt P43116). Nature of the data set: Binding affinity to prostanoid receptor EP2 receptor.
Another data set addresses Prostacyclin receptor (Homo sapiens, UniProt P43119). As to the kind of experiment: Binding affinity to prostanoid receptor IP receptor.
In data set [6] the target is T2, Prostaglandin D2 receptor. Nature of the data set: Antagonist activity at prostanoid DP1 receptor in human platelet assessed as inhibition of PGD2 induced accumulation of cAMP. The data set is classed as functional. A digest of the protocol: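 Human platelet-rich plasma; cAMP accumulation induced by PGD₂, measured with antagonist present; IC₅₀ reported.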
A short description of data set [7]: Selectivity ratio of Ki for prostanoid DP1 receptor to Ki for prostanoid EP3 receptor.
In data set [8] the target is Prostaglandin E2 receptor EP4 subtype (Homo sapiens, UniProt P35408). Nature of the data set: Binding affinity to prostanoid receptor EP4 receptor.
The species named for the next data set is Homo sapiens. Nature of the data set: Selectivity ratio of IC50 for prostanoid DP1 receptor to IC50 for TP receptor in human platelet. The method in brief: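 Ratio of IC₅₀ values from two human platelet-rich plasma assays: PGD₂-induced cAMP accumulation (DP1) and U46619-induced platelet aggregation (TP).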
The target in data set [9] is Prostaglandin F2-alpha receptor (Homo sapiens, UniProt P43088). As to the kind of experiment: Binding affinity to prostanoid receptor FP receptor.
In data set [10] the target is T4, Prostaglandin E2 receptor EP3 subtype (Homo sapiens, UniProt P43115).
T4 sequence (P43115 whole entry): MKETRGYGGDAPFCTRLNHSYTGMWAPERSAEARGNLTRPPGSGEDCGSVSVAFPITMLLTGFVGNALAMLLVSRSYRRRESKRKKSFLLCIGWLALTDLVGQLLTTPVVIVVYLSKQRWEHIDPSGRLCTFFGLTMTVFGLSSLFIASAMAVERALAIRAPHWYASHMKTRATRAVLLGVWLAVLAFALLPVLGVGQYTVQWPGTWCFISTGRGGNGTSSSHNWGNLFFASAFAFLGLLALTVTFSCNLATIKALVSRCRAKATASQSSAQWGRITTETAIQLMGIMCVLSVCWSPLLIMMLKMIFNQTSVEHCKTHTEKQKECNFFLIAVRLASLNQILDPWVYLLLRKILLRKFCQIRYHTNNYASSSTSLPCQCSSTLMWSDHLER
As to the kind of experiment: Binding affinity to prostanoid receptor EP3 receptor.

Chain of Prostacyclin receptor (P43119 whole entry): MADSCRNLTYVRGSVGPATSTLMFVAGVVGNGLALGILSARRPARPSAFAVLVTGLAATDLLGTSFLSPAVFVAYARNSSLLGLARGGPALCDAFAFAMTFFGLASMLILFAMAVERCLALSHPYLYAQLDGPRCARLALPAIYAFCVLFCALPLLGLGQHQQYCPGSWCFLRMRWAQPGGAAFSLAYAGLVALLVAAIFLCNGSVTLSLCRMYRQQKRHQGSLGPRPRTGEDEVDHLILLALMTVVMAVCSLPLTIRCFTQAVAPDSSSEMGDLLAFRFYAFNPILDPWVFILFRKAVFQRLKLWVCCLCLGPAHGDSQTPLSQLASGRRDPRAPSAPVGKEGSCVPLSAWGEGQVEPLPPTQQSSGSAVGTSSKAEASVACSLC
Chain of Prostaglandin F2-alpha receptor (P43088 whole entry): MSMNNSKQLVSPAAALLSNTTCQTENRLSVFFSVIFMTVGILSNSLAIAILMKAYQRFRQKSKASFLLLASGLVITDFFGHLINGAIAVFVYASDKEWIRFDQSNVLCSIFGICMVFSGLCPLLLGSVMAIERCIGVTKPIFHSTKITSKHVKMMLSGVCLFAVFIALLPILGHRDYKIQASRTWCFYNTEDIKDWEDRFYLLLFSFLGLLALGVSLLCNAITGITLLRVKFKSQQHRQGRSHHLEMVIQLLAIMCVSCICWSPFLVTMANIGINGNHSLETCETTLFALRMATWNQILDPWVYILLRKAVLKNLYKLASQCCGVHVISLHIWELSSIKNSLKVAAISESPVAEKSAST
Chain of Prostaglandin E2 receptor EP4 subtype (P35408 whole entry): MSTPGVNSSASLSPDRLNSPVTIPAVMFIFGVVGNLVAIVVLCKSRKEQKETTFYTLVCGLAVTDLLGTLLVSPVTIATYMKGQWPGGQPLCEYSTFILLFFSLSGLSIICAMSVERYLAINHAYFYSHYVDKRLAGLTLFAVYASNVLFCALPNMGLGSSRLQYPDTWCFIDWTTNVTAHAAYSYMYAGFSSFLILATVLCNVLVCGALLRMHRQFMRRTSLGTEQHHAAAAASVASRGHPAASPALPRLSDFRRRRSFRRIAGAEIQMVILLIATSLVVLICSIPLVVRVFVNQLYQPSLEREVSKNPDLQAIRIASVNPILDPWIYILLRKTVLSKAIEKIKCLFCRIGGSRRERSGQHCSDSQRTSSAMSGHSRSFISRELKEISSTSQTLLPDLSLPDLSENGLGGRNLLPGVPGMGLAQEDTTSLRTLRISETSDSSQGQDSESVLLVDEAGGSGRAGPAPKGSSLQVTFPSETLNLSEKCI
Chain of Prostaglandin E2 receptor EP2 subtype (P43116 whole entry): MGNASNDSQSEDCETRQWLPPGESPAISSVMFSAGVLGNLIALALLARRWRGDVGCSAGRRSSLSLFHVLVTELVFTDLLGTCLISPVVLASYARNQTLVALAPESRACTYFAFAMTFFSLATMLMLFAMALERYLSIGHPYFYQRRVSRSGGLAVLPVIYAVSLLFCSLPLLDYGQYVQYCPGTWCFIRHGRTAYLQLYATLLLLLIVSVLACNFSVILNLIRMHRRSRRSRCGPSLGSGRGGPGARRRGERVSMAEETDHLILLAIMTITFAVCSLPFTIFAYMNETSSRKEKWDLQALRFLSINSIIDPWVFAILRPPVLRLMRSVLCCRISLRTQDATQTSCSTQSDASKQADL

The Ki is a dissociation constant, usually derived from enzyme kinetics or from competition with a known ligand. A low value points to higher affinity. As to `C[C@@H](c1ccccc1)n1c2c(c3cc(F)cc(S(C)(=O)=O)c31)CCC[C@@H]2CC(=O)O`, the Ki at Thromboxane A2 receptor worked out at 362 nM; in data set [1], 0.36 nM.
The matching figures for `C[C@@H](c1ccc(Cl)cc1F)n1c2c(c3cc(F)cc(S(C)(=O)=O)c31)CCC[C@@H]2CC(=O)O`: 270 nM and 0.41 nM.
The matching figures for `C[C@@H](c1ccc(F)cc1)n1c2c(c3cc(F)cc(S(C)(=O)=O)c31)CCC[C@@H]2CC(=O)O`: 100 nM and 0.33 nM.
Regarding `C[C@@H](c1ccc(S(C)(=O)=O)cc1)n1c2c(c3cc(F)cc(S(C)(=O)=O)c31)CCC[C@@H]2CC(=O)O`, the Ki at Thromboxane A2 receptor came to 1480 nM; in data set [1] it was 16.5 nM.
As for `C[C@@H](c1ccc(Cl)cc1)n1c2c(c3cc(F)cc(S(C)(=O)=O)c31)CCC[C@@H]2CC(=O)O`, the remaining at 2 h in data set [2] came to 79%. Besides, the Ki worked out at 184 nM on Thromboxane A2 receptor and 0.75 nM in data set [1].
With `C[C@@H](c1ccc(Cl)c(F)c1)n1c2c(c3cc(F)cc(S(C)(=O)=O)c31)CCC[C@@H]2CC(=O)O`, the results for the inhibition constant Ki (on Thromboxane A2 receptor; in data set [1]) were 200 nM and 0.38 nM, respectively.
For the molecule `C[C@@H](c1ccc(Br)cc1)n1c2c(c3cc(F)cc(S(C)(=O)=O)c31)CCC[C@@H]2CC(=O)O`, the Ki came to 106 nM at Thromboxane A2 receptor and 0.38 nM in data set [1].
`CC(c1ccc(Cl)cc1)n1c2c(c3cc(F)cc(S(C)(=O)=O)c31)CCCC2CC(=O)O` (single isomer, unassigned; fast eluting) displayed a Ki in data set [1] of 12 nM.
For `C[C@@H](c1ccc(C#N)cc1)n1c2c(c3cc(F)cc(S(C)(=O)=O)c31)CCC[C@@H]2CC(=O)O`, the Ki at Thromboxane A2 receptor was 93 nM; in data set [1] it was 0.51 nM.
Consider `CC(c1ccc(Cl)cc1)n1c2c(c3cc(F)cc(S(C)(=O)=O)c31)CCCC2CC(=O)O` (single isomer, unassigned; slow-eluting), for which the Ki in [1] was determined as 1.3 nM.
For `CS(=O)(=O)c1cc(F)cc2c3c(n([C@H](c4ccc(Cl)cc4)C(F)F)c12)[C@@H](CC(=O)O)CCC3`, the Ki on Thromboxane A2 receptor amounted to 130 nM; in [1] it was 0.36 nM.
Regarding `CS(=O)(=O)c1cc(F)cc2c3c(n([C@@H](CF)c4ccc(Cl)cc4)c12)[C@@H](CC(=O)O)CCC3`, the Ki at Thromboxane A2 receptor amounted to 138 nM; in [1] it was 0.39 nM.
By IC50 is commonly meant the concentration that inhibits the measured activity by half. For the molecule `C[C@@H](c1ccc(C(F)(F)F)cc1)n1c2c(c3cc(F)cc(S(C)(=O)=O)c31)CCC[C@@H]2CC(=O)O`, the inhibitory constant (Ki) was 4590 nM in [3]; 2270 nM in data set [5]; 15500 nM at Prostacyclin receptor; 6610 nM in [8]; 338 nM at Thromboxane A2 receptor; 4320 nM in [9]. In addition, the Ki in data set [1] came to 0.43 nM; in data set [10], 830 nM. The remaining at 6 h in data set [4] stood at 99.6%. Further, in data set [6], the IC50 was determined as 2.5 nM. In addition, the Ratio in data set [7] turned out to be 1900; in the data set filed under Homo sapiens it was 7760.
Turning to `C[C@@H](c1cccc(Cl)c1)n1c2c(c3cc(F)cc(S(C)(=O)=O)c31)CCC[C@@H]2CC(=O)O`, the Ki at Thromboxane A2 receptor worked out at 292 nM; in [1], 0.31 nM.
As to `CS(=O)(=O)c1cc(F)cc2c3c(n(Cc4ccc(Cl)cc4)c12)C(CC(=O)O)CCC3` (racemic), the Ki at Thromboxane A2 receptor was 2.51 nM; in data set [1], 0.89 nM.
Regarding `C[C@@H](c1ccc(Cl)c(Cl)c1)n1c2c(c3cc(F)cc(S(C)(=O)=O)c31)CCC[C@@H]2CC(=O)O`, the Ki on Thromboxane A2 receptor was found to be 112 nM; in data set [1] it was 0.33 nM.
